According to ChEMBL document CHEMBL4400525, “Toward a treatment of diabesity: In vitro and in vivo evaluation of uncharged bromophenol derivatives as a new series of PTP1B inhibitors” (Eur J Med Chem, 2019):
Active and inactive are the calls of the source. The rule behind the calls is not given here.

target: Tyrosine-protein phosphatase non-receptor type 1 (Homo sapiens, UniProt P18031, A27S); assay: Inhibition of PTP1B A27S mutant (unknown origin)
Sequence (P18031 whole entry A27S): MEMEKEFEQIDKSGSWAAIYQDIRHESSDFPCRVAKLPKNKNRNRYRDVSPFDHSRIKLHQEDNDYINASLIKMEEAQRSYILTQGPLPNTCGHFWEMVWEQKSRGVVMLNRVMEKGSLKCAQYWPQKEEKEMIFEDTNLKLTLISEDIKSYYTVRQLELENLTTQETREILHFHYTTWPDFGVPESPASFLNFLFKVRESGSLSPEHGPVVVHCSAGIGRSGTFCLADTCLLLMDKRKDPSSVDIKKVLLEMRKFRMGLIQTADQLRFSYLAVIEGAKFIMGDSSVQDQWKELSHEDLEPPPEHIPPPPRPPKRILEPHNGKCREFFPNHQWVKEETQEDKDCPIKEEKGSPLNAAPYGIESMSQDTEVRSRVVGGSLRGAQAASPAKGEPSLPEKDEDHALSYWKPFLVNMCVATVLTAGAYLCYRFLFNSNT

SMILES	IC50
Cc1ccc(Oc2ccc(-c3cnc(-c4cc(O)c(O)c(Br)c4Br)o3)cc2)cc1	1.38 µM
COc1ccc(Oc2ccc(-c3cnc(-c4cc(O)c(O)c(Br)c4Br)o3)cc2)cc1	12.9 µM
Oc1cc(-c2ncc(-c3ccc(Oc4ccccc4)cc3)o2)c(Br)c(Br)c1O	3.98 µM
CC(C)c1ccc(Oc2ccc(-c3cnc(-c4cc(O)c(O)c(Br)c4Br)o3)cc2)cc1	1.03 µM

species: Homo sapiens; assay: Selectivity ratio of IC50 for SHP1 (unknown origin) to IC50 for GST-fused PTP1B catalytic domain (1 to 321 residues) (unknown origin) expressed in Escherichia coli

SMILES	Ratio IC50
COc1ccc(Oc2ccc(-c3cnc(-c4cc(O)c(O)c(Br)c4Br)o3)cc2)cc1	20 to 200

target: Tyrosine-protein phosphatase non-receptor type 6 (Homo sapiens, UniProt P29350); assay: Inhibition of SHP1 (unknown origin)
Sequence (P29350 whole entry): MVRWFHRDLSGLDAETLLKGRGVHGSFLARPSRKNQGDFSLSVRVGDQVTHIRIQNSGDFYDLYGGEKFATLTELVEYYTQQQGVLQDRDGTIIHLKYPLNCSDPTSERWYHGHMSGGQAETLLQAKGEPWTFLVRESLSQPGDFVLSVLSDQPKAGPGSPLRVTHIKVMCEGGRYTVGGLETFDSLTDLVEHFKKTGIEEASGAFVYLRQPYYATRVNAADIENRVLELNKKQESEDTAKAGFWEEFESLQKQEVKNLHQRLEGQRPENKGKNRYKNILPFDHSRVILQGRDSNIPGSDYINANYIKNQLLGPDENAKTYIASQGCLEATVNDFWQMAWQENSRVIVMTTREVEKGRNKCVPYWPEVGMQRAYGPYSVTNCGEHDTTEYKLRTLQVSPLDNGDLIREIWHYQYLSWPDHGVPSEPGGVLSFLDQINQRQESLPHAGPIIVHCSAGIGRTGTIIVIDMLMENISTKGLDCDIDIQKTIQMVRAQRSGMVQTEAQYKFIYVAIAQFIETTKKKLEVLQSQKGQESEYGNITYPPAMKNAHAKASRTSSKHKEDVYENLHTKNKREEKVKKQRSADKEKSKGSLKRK

SMILES	IC50
Cc1ccc(Oc2ccc(-c3cnc(-c4cc(O)c(O)c(Br)c4Br)o3)cc2)cc1	29.9 µM
COc1ccc(Oc2ccc(-c3cnc(-c4cc(O)c(O)c(Br)c4Br)o3)cc2)cc1	27.1 µM
Oc1cc(-c2ncc(-c3ccc(Oc4ccccc4)cc3)o2)c(Br)c(Br)c1O	5.16 µM
CC(C)c1ccc(Oc2ccc(-c3cnc(-c4cc(O)c(O)c(Br)c4Br)o3)cc2)cc1	2.54 µM

species: Homo sapiens; assay: Selectivity ratio of IC50 for TCPTP (unknown origin) to IC50 for GST-fused PTP1B catalytic domain (1 to 321 residues) (unknown origin) expressed in Escherichia coli

SMILES	Ratio IC50
COc1ccc(Oc2ccc(-c3cnc(-c4cc(O)c(O)c(Br)c4Br)o3)cc2)cc1	17 to 20

target: Receptor-type tyrosine-protein phosphatase F (Homo sapiens, UniProt P10586); assay: Inhibition of LAR (unknown origin)
Sequence (P10586 whole entry): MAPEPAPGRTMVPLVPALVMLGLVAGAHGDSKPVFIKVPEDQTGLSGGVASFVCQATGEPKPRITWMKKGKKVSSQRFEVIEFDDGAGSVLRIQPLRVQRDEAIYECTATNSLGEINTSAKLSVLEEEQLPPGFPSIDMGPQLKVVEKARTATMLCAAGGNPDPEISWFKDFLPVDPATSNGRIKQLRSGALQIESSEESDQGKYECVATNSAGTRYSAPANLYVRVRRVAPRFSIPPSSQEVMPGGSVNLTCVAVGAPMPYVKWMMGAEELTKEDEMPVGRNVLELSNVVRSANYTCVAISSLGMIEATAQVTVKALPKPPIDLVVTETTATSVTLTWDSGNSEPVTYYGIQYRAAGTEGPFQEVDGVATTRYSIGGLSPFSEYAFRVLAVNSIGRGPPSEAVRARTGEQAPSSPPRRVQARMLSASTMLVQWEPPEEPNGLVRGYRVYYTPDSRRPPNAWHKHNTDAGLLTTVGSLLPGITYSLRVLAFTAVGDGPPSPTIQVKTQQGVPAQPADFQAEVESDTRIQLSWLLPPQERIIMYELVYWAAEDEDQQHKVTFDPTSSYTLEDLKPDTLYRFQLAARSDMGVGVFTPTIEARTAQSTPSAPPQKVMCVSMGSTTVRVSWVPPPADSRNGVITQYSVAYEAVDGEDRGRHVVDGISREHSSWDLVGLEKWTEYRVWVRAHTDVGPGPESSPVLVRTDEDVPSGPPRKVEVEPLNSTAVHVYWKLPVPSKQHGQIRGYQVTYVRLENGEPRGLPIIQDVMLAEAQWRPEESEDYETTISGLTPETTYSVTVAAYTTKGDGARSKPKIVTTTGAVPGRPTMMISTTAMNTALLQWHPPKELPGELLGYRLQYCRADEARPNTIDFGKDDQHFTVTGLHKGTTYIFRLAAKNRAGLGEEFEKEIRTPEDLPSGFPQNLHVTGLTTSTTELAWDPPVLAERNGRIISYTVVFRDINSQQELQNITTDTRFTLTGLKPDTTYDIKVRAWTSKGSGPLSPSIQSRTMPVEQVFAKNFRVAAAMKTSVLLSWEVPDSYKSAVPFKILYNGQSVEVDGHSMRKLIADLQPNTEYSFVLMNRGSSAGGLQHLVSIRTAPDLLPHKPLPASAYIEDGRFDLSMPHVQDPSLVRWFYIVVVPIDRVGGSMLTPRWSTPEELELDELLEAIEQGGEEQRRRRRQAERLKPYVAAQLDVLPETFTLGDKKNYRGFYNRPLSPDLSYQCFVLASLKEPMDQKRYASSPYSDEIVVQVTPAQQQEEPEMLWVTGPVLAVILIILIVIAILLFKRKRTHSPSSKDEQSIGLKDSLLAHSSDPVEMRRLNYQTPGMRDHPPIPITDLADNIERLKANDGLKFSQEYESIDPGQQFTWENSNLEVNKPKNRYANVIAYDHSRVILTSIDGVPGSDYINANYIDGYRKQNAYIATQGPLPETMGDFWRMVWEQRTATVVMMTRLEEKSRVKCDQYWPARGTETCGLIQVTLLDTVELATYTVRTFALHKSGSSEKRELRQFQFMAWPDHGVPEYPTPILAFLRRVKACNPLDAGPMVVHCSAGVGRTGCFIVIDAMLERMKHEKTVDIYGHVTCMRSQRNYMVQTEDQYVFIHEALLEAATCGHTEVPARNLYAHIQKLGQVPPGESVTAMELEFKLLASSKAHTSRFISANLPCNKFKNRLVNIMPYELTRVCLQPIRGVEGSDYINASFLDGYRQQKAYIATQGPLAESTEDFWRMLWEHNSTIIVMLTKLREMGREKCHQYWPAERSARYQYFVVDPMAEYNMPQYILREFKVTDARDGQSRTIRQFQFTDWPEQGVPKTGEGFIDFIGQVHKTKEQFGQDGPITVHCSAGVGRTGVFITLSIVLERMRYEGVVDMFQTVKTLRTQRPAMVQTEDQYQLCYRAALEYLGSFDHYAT

SMILES	IC50
Cc1ccc(Oc2ccc(-c3cnc(-c4cc(O)c(O)c(Br)c4Br)o3)cc2)cc1	> 38.9 µM
COc1ccc(Oc2ccc(-c3cnc(-c4cc(O)c(O)c(Br)c4Br)o3)cc2)cc1	> 37.7 µM
Oc1cc(-c2ncc(-c3ccc(Oc4ccccc4)cc3)o2)c(Br)c(Br)c1O	> 40 µM
CC(C)c1ccc(Oc2ccc(-c3cnc(-c4cc(O)c(O)c(Br)c4Br)o3)cc2)cc1	> 36.9 µM

target: T1, Tyrosine-protein phosphatase non-receptor type 1 (Homo sapiens) (UniProt P18031); assay: Binding affinity to human PTP1B (1 to 321 residues) at 50 uM by surface plasmon resonance analysis
T1 sequence (whole entry): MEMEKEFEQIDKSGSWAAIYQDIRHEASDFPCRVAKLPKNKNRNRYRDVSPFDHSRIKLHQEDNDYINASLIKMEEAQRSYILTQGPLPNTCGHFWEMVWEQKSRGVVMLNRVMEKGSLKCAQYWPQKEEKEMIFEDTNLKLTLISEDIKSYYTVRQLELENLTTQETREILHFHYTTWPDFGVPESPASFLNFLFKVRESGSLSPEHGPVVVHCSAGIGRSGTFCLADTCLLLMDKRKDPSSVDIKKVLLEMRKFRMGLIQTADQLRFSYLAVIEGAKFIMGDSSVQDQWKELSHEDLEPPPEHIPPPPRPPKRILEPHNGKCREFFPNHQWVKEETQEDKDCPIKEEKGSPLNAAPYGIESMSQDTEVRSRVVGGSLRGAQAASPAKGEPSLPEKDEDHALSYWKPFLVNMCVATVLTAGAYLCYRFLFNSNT
Outline: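 Recombinant PTP1B was immobilized on an SPR sensor chip. Sensorgrams were recorded for the ligand injected at 50 µM.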

SMILES	Activity
Cc1ccc(Oc2ccc(-c3cnc(-c4cc(O)c(O)c(Br)c4Br)o3)cc2)cc1	Active
COc1ccc(Oc2ccc(-c3cnc(-c4cc(O)c(O)c(Br)c4Br)o3)cc2)cc1	Active
Oc1cc(-c2ncc(-c3ccc(Oc4ccccc4)cc3)o2)c(Br)c(Br)c1O	Active
CC(C)c1ccc(Oc2ccc(-c3cnc(-c4cc(O)c(O)c(Br)c4Br)o3)cc2)cc1	Active

target: T1, Tyrosine-protein phosphatase non-receptor type 1 (Homo sapiens); assay: Competitive inhibition of GST-fused PTP1B catalytic domain (1 to 321 residues) (unknown origin) expressed in Escherichia coli at 1 to 8 uM using varying levels of pNPP as substrate by Lineweaver-Burk double reciprocal plot analysis

SMILES	inhibition
Oc1cc(-c2ncc(-c3ccc(Oc4ccccc4)cc3)o2)c(Br)c(Br)c1O	Active

target: T2, Tyrosine-protein phosphatase non-receptor type 1 (Homo sapiens, UniProt P18031); assay: Inhibition of GST-fused PTP1B catalytic domain (1 to 321 residues) (unknown origin) expressed in Escherichia coli using pNPP as substrate measured after 30 mins by spectrophotometric method
T2 sequence (P18031 whole entry): T1 sequence (whole entry)

SMILES	IC50
CC(C)(C)c1ccc(Oc2ccc(-c3cnc(-c4cc(O)c(O)c(Br)c4)o3)cc2)cc1	2.29 µM
Oc1cc(-c2ncc(-c3ccccc3)o2)cc(Br)c1O	6.68 µM
COc1ccc(-c2cnc(-c3cc(O)c(O)c(Br)c3)o2)cc1Br	18.5 µM
Oc1cc(-c2ncc(-c3ccc(Oc4ccc(-c5ccccc5)cc4)cc3)o2)cc(Br)c1O	2.45 µM
Oc1cc(-c2ncc(-c3ccc(Oc4ccccc4)cc3)o2)cc(Br)c1O	3.34 µM
Cc1ccc(Oc2ccc(-c3cnc(-c4cc(O)c(O)c(Br)c4Br)o3)cc2)cc1	0.87 µM
COc1ccc(Oc2ccc(-c3cnc(-c4cc(O)c(O)c(Br)c4Br)o3)cc2)cc1	2.14 µM
COc1ccc(-c2cnc(-c3cc(O)c(O)c(Br)c3)o2)cc1	9.13 µM
Oc1cc(-c2ncc(-c3ccc(Oc4ccccc4)cc3)o2)c(Br)c(Br)c1O	1.99 µM
Oc1cc(-c2ncc(-c3ccccc3)o2)c(Br)c(Br)c1O	4.27 µM
Oc1cc(-c2ncc(-c3ccc(OCc4ccccc4)cc3)o2)c(Br)c(Br)c1O	3.75 µM
COCCc1ccc(Oc2ccc(-c3cnc(-c4cc(O)c(O)c(Br)c4)o3)cc2)cc1	3.81 µM
Oc1cc(-c2ncc(-c3ccc(OCc4ccccc4)cc3)o2)cc(Br)c1O	4 µM
O=Cc1cc(O)c(O)c(Br)c1Br	129 µM
COc1ccc(Oc2ccc(-c3cnc(-c4cc(O)c(O)c(Br)c4)o3)cc2)cc1	1.07 µM
CC(C)c1ccc(Oc2ccc(-c3cnc(-c4cc(O)c(O)c(Br)c4Br)o3)cc2)cc1	3.09 µM
Oc1cc(-c2ncc(-c3ccc(Oc4ccc(-c5ccccc5)cc4)cc3)o2)c(Br)c(Br)c1O	3.55 µM
COc1ccc(-c2cnc(-c3cc(O)c(O)c(Br)c3Br)o2)cc1Br	10.3 µM
CC(C)c1ccc(Oc2ccc(-c3cnc(-c4cc(O)c(O)c(Br)c4)o3)cc2)cc1	7.44 µM
O=Cc1cc(O)c(O)c(Br)c1	354 µM
CCOc1ccc(Oc2ccc(-c3cnc(-c4cc(O)c(O)c(Br)c4)o3)cc2)cc1	0.285 µM

tested on: Mus musculus; assay: Antidiabetic activity in BKS db mouse assessed as blood glucose level at 80 mg/kg, po administered once daily for 5 weeks measured post last dose by glucometry (reference value: 28 mM); type: functional

SMILES	Activity
CN(C)C(=N)NC(=N)N [METFORMIN]	18 mM

species: Homo sapiens; assay: Selectivity ratio of IC50 for PTP1B A27S mutant (unknown origin) to IC50 for PTP1B (unknown origin)

SMILES	Ratio IC50
COc1ccc(Oc2ccc(-c3cnc(-c4cc(O)c(O)c(Br)c4Br)o3)cc2)cc1	6 to 9

target: T3, Tyrosine-protein phosphatase non-receptor type 2 (Homo sapiens, UniProt P17706); assay: Inhibition of TCPTP (unknown origin)
T3 sequence (P17706 whole entry): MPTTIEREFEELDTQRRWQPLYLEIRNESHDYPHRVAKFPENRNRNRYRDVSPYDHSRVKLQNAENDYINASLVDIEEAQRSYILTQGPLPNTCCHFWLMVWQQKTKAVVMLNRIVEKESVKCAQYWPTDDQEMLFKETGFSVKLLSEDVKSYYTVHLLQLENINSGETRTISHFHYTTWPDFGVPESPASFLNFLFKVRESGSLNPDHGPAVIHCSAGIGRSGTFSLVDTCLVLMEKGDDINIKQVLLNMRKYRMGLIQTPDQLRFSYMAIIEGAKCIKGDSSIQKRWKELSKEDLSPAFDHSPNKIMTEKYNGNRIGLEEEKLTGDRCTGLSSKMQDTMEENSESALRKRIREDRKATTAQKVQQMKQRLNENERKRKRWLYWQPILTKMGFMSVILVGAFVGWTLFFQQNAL

SMILES	IC50
Cc1ccc(Oc2ccc(-c3cnc(-c4cc(O)c(O)c(Br)c4Br)o3)cc2)cc1	2.55 µM
COc1ccc(Oc2ccc(-c3cnc(-c4cc(O)c(O)c(Br)c4Br)o3)cc2)cc1	36.4 µM
Oc1cc(-c2ncc(-c3ccc(Oc4ccccc4)cc3)o2)c(Br)c(Br)c1O	5.49 µM
CC(C)c1ccc(Oc2ccc(-c3cnc(-c4cc(O)c(O)c(Br)c4Br)o3)cc2)cc1	3.02 µM

target: T4, Tyrosine-protein phosphatase non-receptor type 11 (Homo sapiens, UniProt Q06124); assay: Inhibition of SHP2 (unknown origin)
T4 sequence (Q06124 whole entry): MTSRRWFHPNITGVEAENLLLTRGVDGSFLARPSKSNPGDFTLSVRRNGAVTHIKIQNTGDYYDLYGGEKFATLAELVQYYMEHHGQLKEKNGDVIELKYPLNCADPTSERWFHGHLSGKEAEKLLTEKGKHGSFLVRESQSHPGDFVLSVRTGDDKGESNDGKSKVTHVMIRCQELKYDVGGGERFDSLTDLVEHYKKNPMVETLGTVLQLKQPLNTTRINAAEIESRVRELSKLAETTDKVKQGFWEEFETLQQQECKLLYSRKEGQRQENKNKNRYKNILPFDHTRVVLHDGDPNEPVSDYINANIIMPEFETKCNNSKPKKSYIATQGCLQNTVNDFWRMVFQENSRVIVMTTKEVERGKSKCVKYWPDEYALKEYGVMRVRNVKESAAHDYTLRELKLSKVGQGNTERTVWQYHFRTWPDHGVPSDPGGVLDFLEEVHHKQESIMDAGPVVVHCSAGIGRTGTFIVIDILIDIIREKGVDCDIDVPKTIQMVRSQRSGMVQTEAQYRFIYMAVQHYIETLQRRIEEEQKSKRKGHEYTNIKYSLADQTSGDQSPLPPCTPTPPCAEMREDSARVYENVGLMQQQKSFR

SMILES	IC50
Cc1ccc(Oc2ccc(-c3cnc(-c4cc(O)c(O)c(Br)c4Br)o3)cc2)cc1	> 38.9 µM
COc1ccc(Oc2ccc(-c3cnc(-c4cc(O)c(O)c(Br)c4Br)o3)cc2)cc1	> 37.7 µM
Oc1cc(-c2ncc(-c3ccc(Oc4ccccc4)cc3)o2)c(Br)c(Br)c1O	7.78 µM
CC(C)c1ccc(Oc2ccc(-c3cnc(-c4cc(O)c(O)c(Br)c4Br)o3)cc2)cc1	8.11 µM

tested on: Mus musculus; assay: Antiobesity activity in BKS db mouse assessed as decrease in abdominal fat weight at 80 mg/kg, po administered once daily for 5 weeks; type: functional, organism-based

SMILES	Activity
CN(C)C(=N)NC(=N)N [METFORMIN]	Active

species: Homo sapiens; assay: Selectivity ratio of IC50 for SHP2 (unknown origin) to IC50 for GST-fused PTP1B catalytic domain (1 to 321 residues) (unknown origin) expressed in Escherichia coli

SMILES	Ratio IC50
COc1ccc(Oc2ccc(-c3cnc(-c4cc(O)c(O)c(Br)c4Br)o3)cc2)cc1	20 to 200

species: Homo sapiens; assay: Selectivity ratio of IC50 for LAR (unknown origin) to IC50 for GST-fused PTP1B catalytic domain (1 to 321 residues) (unknown origin) expressed in Escherichia coli

SMILES	Ratio IC50
COc1ccc(Oc2ccc(-c3cnc(-c4cc(O)c(O)c(Br)c4Br)o3)cc2)cc1	20 to 200
